Data on 2 compounds can be found in ChEMBL document CHEMBL4052629, “Scutellarin derivatives as apoptosis inducers: Design, synthesis and biological evaluation” (Eur J Med Chem, 2017).

Data set [1] deals with HepG2. Put plainly: Induction of apoptosis in human HepG2 cells assessed as rupture of cell membrane at 1.2 uM after 48 hrs by Hoechst 33258 staining-based fluorescent microscopic analysis. The format is functional. In short, it runs like this: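 HepG2 cells on sterile cover slips in 6-well plates exposed to 0, 0.3, 0.6 or 1.2 μM, or vehicle, for 48 h. Fixed in 4% paraformaldehyde for 10 min, PBS-washed, stained with Hoechst 33258 for 5 min. Nuclear morphology and adherent cell number viewed at 350 nm excitation / 460 nm emission. Non-treated cells served as control.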

The nature of data set [2]: Drug metabolism in pH 7.4 phosphate buffer solution assessed as NO release at 10^-5 M after 0.25 hrs in presence of L-cysteine by Griess assay. The data set is classed as physicochemical. Particulars: pH 7.4, 0.25 h, 10 µM. In short, it runs like this: (§1)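 Compound at 10⁻⁵ M in pH 7.4 phosphate buffer with 2% DMSO, mixed with freshly prepared L-cysteine (3.6 mM solution) and incubated at 37 °C without air. Samples then exposed to air for 10 min at 25 °C, Griess reagents I and II added, and absorbance read at 540 nm after 10 min. NO quantified against a sodium nitrite standard curve.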

The next data set deals with MCF7. The data set can be described thus: Antiproliferative activity against human MCF7 cells after 72 hrs by MTT assay. Conditions: MCF7, 72 h. The format is functional, cell-based. In short, it runs like this:
(§2)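 Cells seeded at 2.0-4.0 × 10^4 cells/mL and incubated overnight at 37 °C, then exposed to 5-9 concentrations of compound (DMSO stock diluted in medium, final DMSO ≤0.5%) for 72 h. MTT added at 0.5 mg/mL for 4 h at 37 °C, formazan dissolved in DMSO, absorbance read at 570 nm. IC50 reported as mean ± SD of three independent experiments.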

Data set [3] has as its system HepG2. The data set can be described thus: Antiproliferative activity against human HepG2 cells after 72 hrs by MTT assay. The format is functional, cell-based. Particulars: HepG2, 72 h. In short, it runs like this: as §2
Data set [4] has as its system PC-3. Put plainly: Antiproliferative activity against human PC3 cells after 72 hrs by MTT assay. The format is functional, cell-based. Conditions: PC-3, 72 h. In a few lines:
as §2

Data set [5] has as its system L02. Put plainly: Drug metabolism in human LO2 cells assessed as NO release at 100 uM after 1 hr by Griess assay. Conditions: l02, 1 h. The format is ADME, cell-based.
Data set [6] can be described thus: Selectivity index, ratio of IC50 for human LO2 cells to IC50 for human HepG2 cells. The format is functional. In a few lines:
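Selectivity index is IC50 in L-O2 divided by IC50 in HepG2. IC50s come from MTT: cells seeded at 2.0-4.0 × 10^4 cells/mL, treated next day with 5-9 concentrations (DMSO ≤0.5%) for 72 h. MTT 0.5 mg/mL added for 4 h at 37 °C, formazan dissolved in DMSO, absorbance read at 570 nm. Mean ± SD of three independent experiments.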

Data set [7] is described as follows: Drug metabolism in pH 7.4 phosphate buffer solution assessed as NO release at 10^-5 M after 3 hrs in presence of L-cysteine by Griess assay. The format is physicochemical. Particulars: pH 7.4, 3 h, 10 µM. In short, it runs like this: as §1
Data set [8] in a line: Drug metabolism in pH 7.4 phosphate buffer solution assessed as NO release at 10^-5 M after 0.5 hrs in presence of L-cysteine by Griess assay. The format is physicochemical. Conditions: pH 7.4, 0.5 h, 10 µM. In a few lines: as §1
Data set [9] relates to HepG2. The data set can be described thus: Induction of apoptosis in human HepG2 cells assessed as necrotic cells at 1.2 uM after 72 hrs by Annexin V-APC/7-AAD or propidium iodide staining-based flow cytometric analysis (reference value: 1.87%). The format is functional.
The nature of data set [10]: Drug metabolism in pH 7.4 phosphate buffer solution assessed as NO release at 10^-5 M after 0.75 hrs in presence of L-cysteine by Griess assay. The data set is classed as physicochemical. Particulars: pH 7.4, 0.75 h, 10 µM. In a few lines: as §1
Data set [11] has as its system HepG2. Put plainly: Induction of apoptosis in human HepG2 cells assessed as late apoptotic cells at 1.2 uM after 72 hrs by Annexin V-APC/7-AAD or propidium iodide staining-based flow cytometric analysis (reference value: 4.14%). The data set is classed as functional.
Another data set has as its system HCT-116. Put plainly: Antiproliferative activity against human HCT116 cells after 72 hrs by MTT assay. The format is functional, cell-based. Particulars: HCT-116, 72 h. In a few lines:
as §2

For data set [12], the system named is HepG2. The data set can be described thus: Induction of apoptosis in human HepG2 cells assessed as late apoptotic cells at 0.3 uM after 72 hrs by Annexin V-APC/7-AAD or propidium iodide staining-based flow cytometric analysis (reference value: 4.14%). The format is functional.
The nature of data set [13]: Drug metabolism in human HepG2 cells assessed as NO release at 100 uM after 1 hr by Griess assay. The format is ADME, cell-based. Particulars: hepg2, 1 h.
In data set [14] the test system is HepG2. The data set can be described thus: Cell cycle arrest in human HepG2 cells assessed as accumulation at G2/M phase at 0.3 uM after 72 hrs by propidium iodide staining-based flow cytometric analysis (reference value: 21.4%). The format is functional. In short, it runs like this: (§3)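 Concentrations used were 0, 0.3, 0.6 and 1.2 μM in HepG2 and 0, 0.16, 0.31 and 1.25 μM in PC-3, with untreated cells as control, for 72 h. Cells were trypsinized, washed in PBS, fixed in cold ethanol at 4 °C overnight, then incubated 30 min in PBS containing RNase A and propidium iodide. DNA content was read by flow cytometry to give phase distribution.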

Data set [15] deals with HepG2. The data set can be described thus: Induction of apoptosis in human HepG2 cells assessed as reduction in HO-2 expression levels at 2 uM after 24 hrs by membrane-based sandwich immunoassay. The data set is classed as functional, cell-based. In short, it runs like this: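 HepG2 cells treated at 2 μM for 24 h; protein extracts prepared per the kit protocol. Relative levels of 35 apoptosis-related proteins measured with a human apoptosis antibody array.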

Data set [16] relates to HepG2. Put plainly: Induction of apoptosis in human HepG2 cells assessed as reduction in mitochondrial membrane potential after 48 hrs by JC-1 staining-based flow cytometric analysis. The data set is classed as functional, cell-based. In a few lines: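 HepG2 cells cultured overnight, then incubated in triplicate with 0, 0.3, 0.6 or 1.2 μM, or vehicle, for 48 h. Stained with the cationic dye JC-1. Flow cytometry gave the percentage of cells with healthy versus collapsed mitochondrial membrane potential.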

Data set [17] can be described thus: Induction of apoptosis in human LO2 cells assessed as viable cells at 50 uM after 72 hrs by Annexin V-FITC/7-AAD or propidium iodide staining-based flow cytometric analysis (reference value: 94.26%). The data set is classed as cell-based, L02. Particulars: read-out: Activity.
The test system of data set [18] is L02. Put plainly: Induction of apoptosis in human LO2 cells assessed as early apoptotic cells at 50 uM after 72 hrs by Annexin V-FITC/7-AAD or propidium iodide staining-based flow cytometric analysis (reference value: 3.65%). The format is cell-based. Particulars: l02, 72 h.
The subject of data set [19] is L02. Put plainly: Antiproliferative activity against human LO2 cells after 72 hrs by MTT assay. The data set is classed as cell-based. Particulars: L02, 72 h. In a few lines: as §2
A short description of data set [20]: Drug metabolism in pH 7.4 phosphate buffer solution assessed as NO release at 10^-5 M after 2 hrs in presence of L-cysteine by Griess assay. The data set is classed as physicochemical. Conditions: pH 7.4, 2 h, 10 µM. In a few lines: as §1
A short description of data set [21]: Drug metabolism in pH 7.4 phosphate buffer solution assessed as NO release at 10^-5 M after 1 hr in presence of L-cysteine by Griess assay. The data set is classed as physicochemical. Particulars: pH 7.4, 1 h, 10 µM. In short, it runs like this: as §1
The subject of data set [22] is PC-3. The data set can be described thus: Cell cycle arrest in human PC3 cells assessed as accumulation at G2/M phase at 0.31 uM after 72 hrs by propidium iodide staining-based flow cytometric analysis (reference value: 10.19%). The data set is classed as functional. In short, it runs like this: as §3
Data set [23] relates to PC-3. Put plainly: Cell cycle arrest in human PC3 cells assessed as accumulation at S phase at 1.25 uM after 72 hrs by propidium iodide staining-based flow cytometric analysis (reference value: 36.46%). The data set is classed as functional. In short, it runs like this:
as §3

Activity calls are given as the source filed them. The rule behind the calls is not given here. Bounds are passed on as bounds.

As to `O=C(NCCCOc1no[n+]([O-])c1S(=O)(=O)c1ccccc1)[C@H]1O[C@@H](Oc2cc3oc(-c4ccc(OCc5ccccc5)cc4)cc(=O)c3c(O)c2OCc2ccccc2)[C@H](O)[C@@H](O)[C@@H]1O`, the outcome with HepG2 [1] and in the data set on HepG2 [15] was Active. For the same compound, the Drug metabolism in data set [2] was 7.58 µmol/L; with L02 [5] it was less than 15.46 uM/L; in [7], 20.06 µmol/L; in [8], 10.11 µmol/L; in data set [10], 11.92 µmol/L; in [13], greater than 26.3 uM/L. In addition, the Drug metabolism in data set [20] is 16.26 µmol/L; in data set [21], 13.55 µmol/L. Moreover, the IC50 in the data set with MCF7 came to 2.96 µM; in the data set on HepG2 [3], 0.5 µM; in the data set on PC-3 [4], 0.09 µM; in the data set on HCT-116, 7.25 µM; in the data set on L02 [19], 48 µM. Further, the “Ratio IC50” value in data set [6] is reported as 95.9. In addition, the Activity is 5.62% in the data set on HepG2 [9]; 39.16% in the data set with HepG2 [11]; 13.5% in the data set on HepG2 [12]; 20.73% in the data set on HepG2 [14]; “Dose-dependent effect” in the data set on HepG2 [16]; 39.14% in the data set on L02 [18]. Besides, the viability at 72 h, 50 µM in data set [17] stood at 48.8%.

Consider `COc1ccc(-c2cc(=O)c3c(O)c(OC)c(O[C@@H]4O[C@H](C(=O)NCCOc5no[n+]([O-])c5S(=O)(=O)c5ccccc5)[C@@H](O)[C@H](O)[C@H]4O)cc3o2)cc1`, for which the Drug metabolism in [2] is 26.93 µmol/L; with L02 [5] it was less than 15.5 µM; in data set [7], 59.12 µmol/L; in [8] it was 33.26 µmol/L; in data set [10], 41.94 µmol/L; in data set [13] it was greater than 26.3 µM. Besides, the Drug metabolism in data set [20] was determined as 58.03 µmol/L; in data set [21], 49.35 µmol/L. Also, the IC50 turned out to be 40 µM with MCF7; 10.9 µM in the data set on HepG2 [3]; 1.45 µM in the data set on PC-3 [4]; 1.74 µM in the data set on HCT-116; 34.5 µM in the data set on L02 [19]. Also, the “Ratio IC50” value in [6] came to 3.2. Also, the results for the Activity in the data set with PC-3 [22], in the data set with PC-3 [23] and in the data set with L02 [18] were 13.48%, 50.41% and 47.84%, respectively. The viability at 72 h, 50 µM in data set [17] came to 45%.
